Published values pooled from the literature.
Lines come from different studies, so protocols differ.
Target: Calcium/calmodulin-dependent protein kinase type II subunit alpha (CAMK2A, Homo sapiens, UniProt Q9UQM7)

SMILES | effect on | mode | technique | tested at | measurement | value
CC(C)(C)c1nc2c(s1)c1nc(N)ncc1c1ccc(NS(=O)(=O)c3c(F)cccc3F)c(F)c12 | enzyme activity | inhibitor | radiometric | 1 µM | remaining activity | 80%
COc1cc(Cl)c(C(=O)N[C@@H](CN[C@H]2CC[C@@H](N)CC2)Cc2ccc(C#N)cc2)cc1-c1ccc(CN[C@H](C)c2ccc(C)cc2)o1 | enzyme activity | inhibitor |  | 1 µM | remaining activity | 99%
Cn1c2c(Cl)c(Cl)ccc2c2cn[nH]c(=O)c21 | thermal stability |  | DSF | 10 µM | ΔTm | 0.8 °C
Cc1c(NC(=O)c2cc(C(N)=O)nc3cc(F)ccc23)c(C(F)(F)F)nn1Cc1ccc(C(C)(C)C)cc1 | cell-free assay |  | competition with immobilised ligand | 1 µM | remaining binding | 89%
CC1(C)NC(=O)c2[nH]c3c(Cl)c(Cl)ccc3c2C1C#N (stereo not shown) | thermal stability |  | DSF | 10 µM | ΔTm | 1 °C
O=C(Nc1cnn(-c2csc(C(=O)NC3COC3)c2)c1)Nc1c(F)cccc1Cl | enzyme activity | inhibitor |  | 5 µM | remaining activity | 99.4%
O=C1Nc2ccc(Cl)cc2C1=Cc1cc(Cl)c(O)c(Cl)c1 | cell-free assay |  |  | 0.5 µM | remaining signal | 92.9%
CCC1(CC)NC(=O)c2c(c3ccc(Cl)c(Cl)c3n2C)C1C#N (stereo not shown) | thermal stability |  | DSF | 10 µM | ΔTm | 0.7 °C
Cc1ccc(C(=O)NCc2ccsc2)cc1C#Cc1cn(C(C)C)c2ncnc(N)c12 | enzyme activity | inhibitor |  | 1 µM | activity vs control | 113%
COc1cc2ncnc(Nc3ccc(Oc4ccccc4)cc3C)c2cc1OC | enzyme activity | inhibitor |  | 1 µM | inhibition | -1%
C[S+]([O-])c1ccc(-c2nc(-c3ccncc3)c(-c3ccc(F)cc3)[nH]2)cc1 (stereo not shown) | cell-free assay |  |  | 0.5 µM | remaining signal | 101%
Nc1cnc(N2CCc3cc(S(=O)(=O)Nc4c(F)cc(Cl)cc4F)cc(N4CCCC4=O)c32)nc1 | cell-free assay |  | competition with immobilised ligand | 1 µM | remaining binding | 92%
N#CCCc1ccc2c(c1)-c1[nH]c3ccc([N+](=O)[O-])cc3c1CC(=O)N2 | cell-free assay |  |  | 0.5 µM | remaining signal | 69.1%
O=C(Nc1ccc(Oc2ccc(F)cc2)cc1)N1CCc2ncccc2[C@H]1c1ccc(F)cc1 | cell-free assay |  | competition with immobilised ligand | 1 µM | remaining binding | 88%
Cc1ccc(C(=O)Nc2ccc(CN3CCN(C)CC3)c(C(F)(F)F)c2)cc1C#Cc1cnc2cccnn12 | enzyme activity | inhibitor |  | 23.5 nM | remaining activity | 95%
CCC(=N\O)/C(C)=C/c1ccc(F)cc1 | cell-free assay |  | competition with immobilised ligand | 1 µM | remaining binding | 81%
CSc1nc(C)c(-c2ccnc(Nc3ccc(N4CCOCC4)cc3)c2)[nH]1 | enzyme activity | inhibitor |  | 10 µM | inhibition | -5.7%
N#Cc1ccc(Nc2ccc3[nH]c(=O)[nH]c3c2)c(Cl)c1 | cell-free assay |  | competition with immobilised ligand | 1 µM | remaining binding | 84%
CCCS(=O)(=O)Nc1ccc(F)c(C(=O)c2c[nH]c3ncc(-c4ccc(Cl)cc4)cc23)c1F | enzyme activity | inhibitor |  | 1 µM | inhibition | < 20%
O=C1CCc2cc(Nc3cc(OC4CCOCC4)c([N+](=O)[O-])cc3Cl)ccc2N1 | cell-free assay |  | competition with immobilised ligand | 1 µM | remaining binding | 85%
Cn1c2c(c3ccc(Cl)c(Cl)c31)C(C#N)C1(CCCC1)NC2=O (stereo not shown) | thermal stability |  | DSF | 10 µM | ΔTm | 0.9 °C
CNC(=O)c1ccc(Nc2ncc(C(F)(F)F)c(NCc3nccnc3N(C)S(C)(=O)=O)n2)cc1 | cell-free assay |  | competition with immobilised ligand | 0.1 µM | remaining binding | 83%
Nc1ncnc2occ(-c3ccc(NC(=O)Nc4cc(C(F)(F)F)ccc4F)cc3)c12 | enzyme activity | inhibitor |  | 20 µM | remaining activity | 61%
Cc1cc(-n2nc(Cc3cc(F)cc(C(F)(F)F)c3)nc2C)ccc1C(N)=O | cell-free assay |  | competition with immobilised ligand | 1 µM | remaining binding | 99%
Cc1ccc(NC(=O)c2ccc(CN3CCN(C)CC3)cc2)cc1Nc1nccc(-c2cccnc2)n1 | enzyme activity | inhibitor |  | 0.5 µM | activity vs control | 100%
